Bioassay records as filed in PubChem BioAssay.
APJ ag: APJ receptor agonism; CHO-K1 APJ PathHunter beta-arrestin, luminescence; 0% DMSO wells, 100% apelin; AID 2520; activation, % at 20 µM; P35414; hit rate 0.11% among 330,000;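 active = activation more than six SD over the plate average, tested at 20 µM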;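 also: 0% = DMSO alone and 100% = apelin-13 at 10 nM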
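Assay system: CHO-K1 cells stably expressing ProLink-tagged human APJ and arrestin–beta-gal acceptor. Compound dosing: 20 µM single point, 1% DMSO. Times: 16-18 h seeding, 90 min dark compound exposure, 60 min detection. Detection: beta-gal luminescence. Evaluation: APJ–arrestin association signal. Controls: negative DMSO alone, positive Apelin-13 at 10 nM.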
APJ antag: APJ receptor antagonism. P35414. CHO-K1 APJ beta-arrestin complementation, luminescence. inhibition, % at 20 µM. hit rate 0.32% among 330,000;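 active = inhibition above about 40% at 20 µM, limit read from the data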;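 also: cells challenged with 10 nM apelin-13 agonist together with compound; plate controls were apelin-13 plus DMSO wells for no effect and DMSO wells lacking apelin-13 for full effect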
CXCR6 block: CXCR6 (human) receptor inhibition. O00574. CHO-K1 PathHunter CXCR6 beta-arrestin, luminescence. inhibition, % at 20 µM. hit rate 0.36% among 360,000; in the data active = inhibition above about 34%, passing the limit was not always enough;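 also: antagonist mode with CXCL16 agonist at 10 nM final; 0% = 10 nM CXCL16 with DMSO and 100% = unstimulated wells without agonist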
Target sequence (O00574 whole entry, looked up): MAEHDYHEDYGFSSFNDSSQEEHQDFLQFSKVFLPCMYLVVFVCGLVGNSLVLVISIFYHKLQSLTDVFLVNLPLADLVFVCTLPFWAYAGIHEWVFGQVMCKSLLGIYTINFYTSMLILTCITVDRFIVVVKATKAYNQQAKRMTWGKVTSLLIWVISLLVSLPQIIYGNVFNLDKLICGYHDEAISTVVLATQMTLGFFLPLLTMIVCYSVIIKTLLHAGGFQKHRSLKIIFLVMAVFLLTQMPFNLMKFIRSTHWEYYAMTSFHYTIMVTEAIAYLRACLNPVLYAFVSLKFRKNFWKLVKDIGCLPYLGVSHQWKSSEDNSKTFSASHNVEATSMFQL
EBI2 block: antagonists of human EBI2 receptor; inhibition, % at 5 µM; hit rate 0.81% among 360,000; P32249; EBI2 beta-arrestin recruitment, luminescence, 7a,25-OHC stimulated; in the data active = inhibition above about 38%;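 also: enzyme fragment complementation signal reports receptor beta-arrestin coupling in cells; 0% = agonist plus DMSO wells and 100% = wells without agonist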
CCR6 antag: antagonists of human CCR6 receptor | P51684 | CHO-K1 CCR6 PathHunter beta-arrestin, luminescence, CCL20-stimulated | inhibition, % at 20 µM | hit rate 0.49% among 340,000;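 active = compounds whose inhibition of the agonist-driven luminescence signal at 20 µM reaches about 50%, limit read from the data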;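 also: cells stimulated with CCL20 at 14 nM final; plate controls were DMSO with CCL20 for no effect and DMSO without agonist for full effect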
EBI2 conf: EBI2 (human) antagonism, single concentration confirmation; EBI2 beta-arrestin luminescence, 7a,25-OHC antagonism; hit rate 29% among 2,400; inhibition, % at 5 µM; shares compounds with EBI2 block; AID 651997;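 active = inhibition of at least 50%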
EBI2 agonist: counter-screen for EBI2 antagonists: EBI2 agonist activity; shares compounds with EBI2 block; EBI2-expressing cells, agonist mode, luminescence, 60 min; 0% vehicle, 100% 7α,25-dihydroxycholesterol control; activation, % at 5 µM; 2,400 tested, under 10 active; AID 652000;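 active = activation of at least 50%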
bGal cs: counter-screen for EBI2 antagonists: E. coli beta-galactosidase inhibition; shares compounds with EBI2 block; purified beta-galactosidase, luminescent Galacton Star, 15 min; inhibition, % at 5 µM; hit rate 1% among 2,400; AID 652176;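 active = replicate-average signal at least 3 plate SD below neutral wells, shown as high inhibition, flagging enzyme-inhibiting false positives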;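 also: 0% = DMSO wells with enzyme and 100% = wells lacking enzyme; higher means stronger loss of beta-gal luminescence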
An asterisk follows results filed as active. Shown are actives, neighbours in structure and some others; about 1.5% of the full set was active somewhere.

Screening Cc1cccc(Oc2ncc(-c3ccc(Cl)cc3)cn2)c1 returned APJ ag -4, APJ antag 6, CXCR6 block 0, EBI2 block 44*, CCR6 antag 1, EBI2 conf 30, EBI2 agonist 1 and bGal cs 0.
For O=C(CCCC(=O)Nc1ccc(Br)cc1)N/N=C/c1ccccc1 the results were APJ ag -5, APJ antag 9, CXCR6 block -12, EBI2 block -7 and CCR6 antag 4.
For Cc1ccc(C)c2[nH]c(=O)c(CN(Cc3ccco3)C(=S)NCC3CCCO3)cc12 (configuration not stated) the results were APJ ag -2, APJ antag 15, CXCR6 block 3, EBI2 block 3 and CCR6 antag 14.
For Cc1ccc2[nH]c(C(=O)N3CCCC(Nc4ccc(F)cc4)C3)cc2c1 (configuration not stated) the results were APJ ag -3, APJ antag -5, CXCR6 block -8, EBI2 block 24 and CCR6 antag 7.
`O=C(NC(c1ccccc1)c1ccc2ccccc2n1)C1CCN(Cc2ccc(Oc3ccccc3)cc2)CC1` (configuration not stated) gave CXCR6 block 6 and EBI2 block 15.
Screening O=c1c2ccccc2n2c(-c3ccc(C(F)(F)F)cc3)nnc2n1Cc1ccccc1 returned APJ ag 2, APJ antag -7, CXCR6 block 19, EBI2 block 47*, CCR6 antag 19, EBI2 conf 22, EBI2 agonist -1 and bGal cs -10.
O=C(/C=C/c1ccc(Cl)cc1Cl)N1CCN(c2ccc([N+](=O)[O-])c(N3CCOCC3)c2)CC1 was read as APJ ag -4, APJ antag -7, CXCR6 block 4, EBI2 block 61*, CCR6 antag 18, EBI2 conf 15, EBI2 agonist 1 and bGal cs 7.
For CCCCn1c(SCC(=O)NCc2ccco2)nc2ccccc2c1=O the results were APJ ag 0, APJ antag 16, CXCR6 block 4, EBI2 block 12 and CCR6 antag 9.
O=C(N/N=C/c1ccc(Cl)cc1Cl)c1cccc(N2CCCC2=O)c1 was read as APJ ag -3, APJ antag -4, CXCR6 block -4, EBI2 block 18 and CCR6 antag 0.
For CCOC(=O)c1c(C)nc(C)c(C(=O)OCC)c1-c1cccc([N+](=O)[O-])c1 the results were CXCR6 block -3, EBI2 block 59*, EBI2 conf 35, EBI2 agonist 0 and bGal cs 7.
For O=C(/C=C/c1ccc(OCCCF)cc1)N1CCN(Cc2ccccc2)CC1 the results were APJ ag -2, APJ antag -2, CXCR6 block -6, EBI2 block 88*, CCR6 antag 9, EBI2 conf 50*, EBI2 agonist -1 and bGal cs -11.
Fc1ccc(/C=C\c2nccc3c2[nH]c2ccccc23)cc1 was read as APJ ag 2, APJ antag -12, CXCR6 block -2, EBI2 block 49*, CCR6 antag 0, EBI2 conf 29, EBI2 agonist -1 and bGal cs -9.
For COc1ccc(C(c2nnnn2C2CCCCC2)N2CCN(C/C=C/c3ccccc3)CC2)cc1 (configuration not stated) the results were CXCR6 block 17, EBI2 block 60*, EBI2 conf 44, EBI2 agonist 0 and bGal cs 5.
`CCCNC(=O)NS(=O)(=O)c1ccc(Cl)cc1` gave APJ ag -4, APJ antag -8, CXCR6 block -2, EBI2 block -3 and CCR6 antag 15.
Screening O=C(Nc1ccc2c(c1)OCO2)N1CCN(C/C=C/c2ccccc2)CC1 returned APJ ag -2, APJ antag 24, CXCR6 block 4, EBI2 block 45*, CCR6 antag -14, EBI2 conf 25, EBI2 agonist -1 and bGal cs -8.
Screening COc1ccc(N(CC(=O)NCCOc2ccccc2)S(=O)(=O)c2ccc(C)cc2)cc1 returned APJ ag -3, APJ antag -23, CXCR6 block 3, EBI2 block 87*, CCR6 antag 18, EBI2 conf 64*, EBI2 agonist 1 and bGal cs 2.
For COC(=O)/C=C1/SC(=Nc2ccc(C)cc2C)NC1=O the results were APJ ag -2, APJ antag 20, CXCR6 block 3, EBI2 block 72*, CCR6 antag 9, EBI2 conf 72*, EBI2 agonist 0 and bGal cs 3.
Screening C/C(=N\NC(=O)COc1ccccc1-c1ccccc1)c1cccnc1 returned APJ ag 4, APJ antag -8, CXCR6 block -1, EBI2 block 2 and CCR6 antag 6.
CCCCCC(=O)N/N=C(\C)c1ccc(N2CCCCC2)cc1 was read as APJ ag -2, APJ antag 11, CXCR6 block -9, EBI2 block 0 and CCR6 antag 13.
Screening COc1cc(OC)c(/C=C2\C(=O)Nc3ccccc32)c(OC)c1 returned APJ ag -2, APJ antag 9 and CCR6 antag 13.
Screening CCOc1cc(/C=N/NC(=O)c2nnn(-c3nonc3N)c2C)ccc1OCc1cccc(F)c1 returned APJ ag 6, APJ antag 6, CXCR6 block -7, EBI2 block 42*, CCR6 antag -5, EBI2 conf 43, EBI2 agonist 0 and bGal cs 9.
Screening O=C(/C=C/c1ccco1)N1CCN(S(=O)(=O)c2ccccc2)CC1 returned APJ ag -3, APJ antag -6, CXCR6 block 6, EBI2 block 9 and CCR6 antag 3.
Screening CC1CCN(C(=O)CSC2=NS(=O)(=O)c3cc(F)ccc3N2)CC1 returned APJ ag -4, APJ antag 10, CXCR6 block 4, EBI2 block -5 and CCR6 antag 13.
Screening C[C@@H]1CN(S(=O)C(C)(C)C)[C@@H](CCO)/C1=C\c1ccccc1 (some centres not stated) returned CXCR6 block 10, EBI2 block -11 and CCR6 antag 18.
